# The list is not random: actives were taken first. Their share in the collection is about 2%.
# FLuc stim CS = affects firefly luciferase, flagging false hits in luciferase stimulation screens | P08659 | ATPlite luciferase biochemical, luminescence, 10 min; 0 = ATP-free wells, 1 = DMSO control | activation factor at 10 µM | 200,000 tested, under 10 active;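 active = luciferase activation factor, scaled between plate controls, of at least 2 with compound at 10 µM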
# Target sequence (P08659 whole entry, looked up): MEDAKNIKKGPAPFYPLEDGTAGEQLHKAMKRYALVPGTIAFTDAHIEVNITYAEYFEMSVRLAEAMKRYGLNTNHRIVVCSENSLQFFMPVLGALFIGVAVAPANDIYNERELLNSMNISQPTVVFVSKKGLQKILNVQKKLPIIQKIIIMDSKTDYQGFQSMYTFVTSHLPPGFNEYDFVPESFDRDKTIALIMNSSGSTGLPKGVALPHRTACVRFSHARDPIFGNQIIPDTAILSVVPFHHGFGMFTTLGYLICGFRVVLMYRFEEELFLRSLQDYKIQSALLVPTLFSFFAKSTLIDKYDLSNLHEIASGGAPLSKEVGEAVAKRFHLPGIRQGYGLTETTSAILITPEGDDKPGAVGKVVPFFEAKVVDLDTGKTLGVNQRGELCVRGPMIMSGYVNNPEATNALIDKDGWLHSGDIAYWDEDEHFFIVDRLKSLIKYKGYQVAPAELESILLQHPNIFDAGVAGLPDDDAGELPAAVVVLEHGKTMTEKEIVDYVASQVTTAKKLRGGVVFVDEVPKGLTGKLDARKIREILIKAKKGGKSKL
#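 Assay system: Luciferase/luciferin reagent mix; Medium: PBS as buffer for the ATP substrate; Dosing: test compounds dosed from 2 mM stocks in 100% DMSO; Times: 10 min, room temperature; Signal: luminescence from luciferase reaction; Read-out: luciferase activation; Controls: No-ATP low control, compound-free enzyme-plus-ATP high control.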
# C8 TRAIL sens = caspase-8 TRAIL sensitization | NB7+C8 cells + TRAIL, ATPlite viability luminescence | inhibition (viability loss, TRAIL sensitization), % at 10 µM | hit rate 1% among 360,000 | AID 624354;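 active = compounds causing at least 50% loss of cell viability in the single-dose screen, relative to plate controls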
# HSP90 inh = blocks HSP90-mediated luciferase refolding in reticulocyte lysate; hit rate 0.91% among 290,000; inhibition, % at 5.6 µM; Rabbit reticulocyte lysate, luciferase refolding luminescence, 3 h; AID 1789;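 active = inhibition above the screen-wide mean plus 3 SD, computed separately per campaign, cut at about 16% in these data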;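 also: 0% = DMSO wells and 100% = 60 µM geldanamycin wells; inhibitors lower the luminescence because luciferase stays unfolded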
# FLuc inhib CS = inhibits firefly luciferase, flagging false hits in luciferase inhibition screens; P08659; ATPLite firefly luciferase biochemical luminescence, 10 min; inhibition, % at 10 µM; hit rate 1.5% among 200,000;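 active = inhibition above about 50% when tested at 10 µM, limit read from the data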
# PPC-1+TRAIL kill = PPC-1 cancer cell killing with TRAIL present; PPC-1 cells + TRAIL, ATPLite viability luminescence; cell killing (% activity), % at 4 µM or 5 µM; hit rate 0.41% among 220,000; AID 1443;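 active = cell killing above 50% in the first pass at 4 µM, then a duplicate retest at 5 µM averaging 50% or more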;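 also: plate controls were cells with TRAIL plus DMSO for no effect and medium-only wells lacking cells for full effect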
# HSP90 confirm = confirmation of HSP90 inhibitors; rabbit reticulocyte lysate, luciferase refolding luminescence, 3 h; inhibition, % at 5.9 µM; AID 1846; hit rate 64% among 2,300; shares compounds with HSP90 inh; in the data active = inhibition above about 18%;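 also: 0% = vehicle wells and 100% = reference inhibitor wells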
# FLuc counter = firefly luciferase inhibition, HSP90 counter-screen | shares compounds with HSP90 inh | purified native firefly luciferase, luminescence | inhibition, % at 5.9 µM | hit rate 48% among 2,300;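 active = inhibition above the mean inhibition of all tested sample wells plus 3 SD, cut at about 10% in these data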;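 also: 0% = DMSO with luciferase and 100% = wells lacking luciferase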
# * hit, by the source's call; nt = not tested or not shown.
SMILES,FLuc stim CS,C8 TRAIL sens,HSP90 inh,FLuc inhib CS,PPC-1+TRAIL kill,HSP90 confirm,FLuc counter
CC(C)C(NC(=O)c1ccccc1)C(=O)N1CCN(C/C=C/c2ccccc2)CC1 (centres undefined),nt,-3,nt,nt,nt,nt,nt
Cc1cc(C(=O)N/N=C2\CCCC(=O)C2)c(C)n1-c1ccccc1,1,1,31*,-5,17,-5,-18
O=C(COC(=O)c1ccc(CO)cc1)Nc1ccc(OC(F)F)cc1,1.1,-5,-1,-7,14,nt,nt
Cc1nc(NC(=O)c2ccccc2)sc1-c1csc(N)n1,0.7,6,61*,29,16,11,-24
COc1ccc(/C=N\Nc2ccccc2[N+](=O)[O-])c(C(=O)O)c1OC,nt,2,18*,nt,0,6,8
CC1CCN(c2ccc(-c3cccs3)nn2)CC1,nt,97*,81*,nt,nt,90*,84*
CCOC(=O)C1(Cc2ccccc2)CCCN(C(=O)COc2ccccc2OC)C1 (centres undefined),nt,4,nt,nt,nt,nt,nt
CCOc1cccc(C(=O)NC(=S)Nc2ccc3c(c2)OCCO3)c1,0.8,12,2,16,14,nt,nt
Cc1ccc(/C(N)=N/OC(=O)c2ccc(C)cc2Cl)cc1,0.3,71*,28*,73*,62*,60*,56*
Cc1nc(Nc2nc3ccccc3o2)nc2c1CCC2,0.3,38,17*,66*,25,50*,43*
CNC(=O)C1Cc2c(-c3ccccc3Oc3ccccc3)ccnc2O1 (centres undefined),nt,-9,nt,nt,nt,nt,nt
Cc1ccc(C)c(N(CC(=O)NC2CCCC2)S(=O)(=O)c2ccccc2)c1,nt,-7,4,nt,nt,nt,nt
O=c1[nH]c(Cc2ccccn2)nc2scc(-c3ccccc3Cl)c12,1,7,3,-3,22,nt,nt
O=C(Nc1ccccc1C(F)(F)F)c1cc(-c2ccccc2O)on1,1,23,21*,1,2,2,-9
COc1cc(NC(=O)c2ccc(Cl)cc2)c(Cl)cc1NC(=O)c1cccnc1,nt,-1,45*,nt,nt,0,-9
Nc1ccccc1C(=O)Nc1cccc(C(=O)O)c1,1,-4,33*,4,-26,42*,21*
COCCCN1C(=O)C(CC(=O)NCc2cccc3ccccc23)CC(C(=O)N(C)C)=C1C (centres undefined),nt,-2,nt,nt,nt,nt,nt
Cc1ccoc1C(=O)Nc1ccc2ccccc2c1,nt,54*,24*,nt,nt,56*,47*
CC1=CC(=O)C=C(C)C1=NOS(=O)(=O)c1ccccc1,1.1,17,-1,-5,2,nt,nt
C#CCOCCOCCOCCNc1nc(N2CCN(C(=O)CCCCCCCCCCNC(=O)[C@H](CCCCN)n3cc(CCO)nn3)CC2)nc(N2CCN(C(=O)CCCCCCCCCCNC(=O)[C@H](CCCN=C(N)N)n3cc(C[C@@H](C)CC)nn3)CC2)n1,nt,0,nt,nt,nt,nt,nt
